As a reminder, the Ki is the dissociation constant of the complex between target and ligand, obtained from inhibition or displacement. Higher therefore signals weaker binding. For orientation: IC50 means the midpoint of a concentration-inhibition curve.

Experimental findings from BindingDB's records for doi:10.1021/jm010131q (National Center For Genetic Engineering and Biotechnology …, 2002) are described below.

Experiment [1] has as its target Bifunctional dihydrofolate reductase-thymidylate synthase (Plasmodium falciparum (isolate K1 / Thailand), UniProt P13922). Description: Inhibition of the wild-type dihydrofolate reductase (DHFR). In short, it runs like this:
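Assay at 25 °C: 50 mM TES pH 7.0, 75 mM β-mercaptoethanol, 1 mg/mL BSA, 100 µM H2folate and 100 µM NADPH. NADPH oxidation followed at 340 nm. Ki derived from IC50 as Ki(1+[S]/Km), assuming competitive inhibition.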

Experiment [2] in a line: Antiplasmodial activity IC50 against Plasmodium falciparum K1CB1 DHFR double-mutant ([…]).

Chain of Bifunctional dihydrofolate reductase-thymidylate synthase (P13922 whole entry): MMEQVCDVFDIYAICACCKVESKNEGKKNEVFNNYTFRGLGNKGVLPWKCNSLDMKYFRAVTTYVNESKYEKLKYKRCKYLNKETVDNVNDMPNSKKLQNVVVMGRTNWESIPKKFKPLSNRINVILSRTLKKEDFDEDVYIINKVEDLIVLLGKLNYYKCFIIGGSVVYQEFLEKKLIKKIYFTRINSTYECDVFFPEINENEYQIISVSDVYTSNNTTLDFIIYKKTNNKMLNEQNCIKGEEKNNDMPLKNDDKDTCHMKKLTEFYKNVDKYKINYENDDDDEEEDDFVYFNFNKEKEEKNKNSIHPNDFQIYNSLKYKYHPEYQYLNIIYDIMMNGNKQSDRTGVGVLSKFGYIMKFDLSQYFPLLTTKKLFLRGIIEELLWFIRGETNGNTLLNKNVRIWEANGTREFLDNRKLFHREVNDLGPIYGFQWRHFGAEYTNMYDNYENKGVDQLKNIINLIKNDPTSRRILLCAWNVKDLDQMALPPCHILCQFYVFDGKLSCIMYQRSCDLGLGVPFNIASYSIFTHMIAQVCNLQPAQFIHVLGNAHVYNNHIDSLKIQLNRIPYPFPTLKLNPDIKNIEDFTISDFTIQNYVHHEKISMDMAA

On to `Cc1nc(N)nc(N)c1-c1ccc(Cl)cc1`, for which, in experiment [1], the affinity, expressed as Ki, was 0.002 µM. This compound also displayed an IC50 in experiment [2] of 60.1 µM. Compound `COC(=O)CCCc1nc(N)nc(N)c1-c1ccc(Cl)cc1` had a half-maximal inhibitory concentration (IC50) in experiment [2] of 22.3 µM.

Turning to `CCc1nc(N)nc(N)c1-c1ccc(OC)cc1`, the Ki in experiment [1] came to 0.0009 µM. The compound further displayed a half-inhibitory concentration (IC50) in experiment [2] above 25 µM. For `CCc1nc(N)nc(N)c1-c1ccc(Cl)c(Cl)c1`, in experiment [2], the IC50 is 17.4 µM. The same measure, in the same setting: the result for `Nc1nc(N)c(-c2cccc(Cl)c2)c(CCCc2ccccc2)n1` reads 3 µM; that for `CCc1nc(N)nc(N)c1-c1ccccc1`, 3.3 µM. For the compound `Cc1nc(N)nc(N)c1-c1ccccc1`, the Ki in experiment [1] turned out to be 0.0109 µM. This compound displayed a concentration for half-maximal inhibition (IC50) in experiment [2] of 30.8 µM. In experiment [2], `Nc1nc(N)c(-c2ccccc2)c(CCCc2ccccc2)n1` returned an IC50 of 2.3 µM.

For `COC(=O)CCCc1nc(N)nc(N)c1-c1ccccc1` [4-(2,6-Diamino-5-phenyl-pyrimidin-4-yl)-butyric acid methyl ester], the IC50 in experiment [2] came out at 31.3 µM. Take `COC(=O)CCCc1nc(N)nc(N)c1-c1cccc(Cl)c1` [4-[2,6-Diamino-5-(3-chloro-phenyl)-pyrimidin-4-yl]-butyric acid methyl ester]: in experiment [2], the midpoint of inhibition, the IC50, lay at 36.3 µM. In the case of `CCc1nc(N)nc(N)c1-c1ccc(Cl)cc1Cl` [5-(2,4-Dichloro-phenyl)-6-ethyl-pyrimidine-2,4-diamine], the Ki in experiment [1] came to 0.0126 µM. For the same compound, it took 22.5 µM to reach half-maximal inhibition in experiment [2] (IC50).

`CCOc1c(Br)cc(-c2c(N)nc(N)nc2CC)cc1Br` [5-(3,5-Dibromo-4-ethoxy-phenyl)-6-ethyl-pyrimidine-2,4-diamine] had a Ki in experiment [1] of 0.007 µM. For the same compound, in experiment [2], the IC50 was found to be 17.4 µM. Compound `COc1ccc(CCCc2nc(N)nc(N)c2-c2cccc(Cl)c2)cc1` [5-(3-Chloro-phenyl)-6-[3-(4-methoxy-phenyl)-propyl]-pyrimidine-2,4-diamine] returned an IC50 in experiment [2] of 2.7 µM. In experiment [1], `Nc1ncc(-c2cccc(Cl)c2)c(N)n1` [5-(3-Chloro-phenyl)-pyrimidine-2,4-diamine] had a Ki of 0.0063 µM. Moreover, in experiment [2], the IC50 came to 8.8 µM. In the case of `Nc1nc(N)c(-c2cccc(Cl)c2)c(CCOCCCOc2ccccc2)n1` [5-(3-chlorophenyl)-6-[2-(3-phenoxypropoxy)ethyl]pyrimidine-2,4-diamine], the half-maximal inhibitory concentration (IC50) in experiment [2] amounted to 3.3 µM.

In experiment [2], `CCc1nc(N)nc(N)c1-c1cccc(Cl)c1` [5-(3-chlorophenyl)-6-ethylpyrimidine-2,4-diamine] yielded an IC50 of 1.3 µM. On the same count and under the same terms, the result for `Cc1nc(N)nc(N)c1-c1cccc(Cl)c1` [5-(3-chlorophenyl)-6-methylpyrimidine-2,4-diamine] reads 4.8 µM. Take `COc1cc(Cc2cnc(N)nc2N)cc(OC)c1OCc1ccccc1` [5-(4-Benzyloxy-3,5-dimethoxy-benzyl)-pyrimidine-2,4-diamine]: the Ki in experiment [1] was found to be 0.0042 µM. This compound came in with an IC50 in experiment [2] of 30.1 µM. As for `Nc1nc(N)c(-c2ccc(Cl)cc2)c(CCCc2ccccc2)n1` [5-(4-Chloro-phenyl)-6-(3-phenyl-propyl)-pyrimidine-2,4-diamine], the IC50 in experiment [2] was 10.6 µM. Compound `CCc1nc(N)nc(N)c1-c1ccc(Br)cc1` [5-(4-bromophenyl)-6-ethylpyrimidine-2,4-diamine] registered a Ki in experiment [1] of 0.0003 µM. This compound returned an IC50 in experiment [2] of 25 µM. The matching figures for `Nc1ncc(-c2ccc(Cl)cc2)c(N)n1` [5-(4-chlorophenyl)pyrimidine-2,4-diamine]: 0.0024 µM and 26.2 µM. In the same order, the values of `CCc1nc(N)nc(N)c1-c1ccc(C(C)(C)C)cc1` [5-(4-tert-butylphenyl)-6-ethylpyrimidine-2,4-diamine] are 0.0006 µM and 3.9 µM.

In turn, `CCc1nc(N)nc(N)c1-c1ccc2c(c1)OCO2` [5-Benzo[1,3]dioxol-5-yl-6-ethyl-pyrimidine-2,4-diamine] displayed a half-inhibitory concentration (IC50) in experiment [2] of 21.5 µM. `CCc1nc(N)nc(N)c1-c1ccc(-c2ccccc2)cc1` [5-Biphenyl-4-yl-6-ethyl-pyrimidine-2,4-diamine] yielded an inhibition constant (Ki) in experiment [1] of 0.188 µM. Besides, the concentration for half-maximal inhibition (IC50) in experiment [2] stood at 4.4 µM. Compound `Nc1ncc(-c2ccccc2)c(N)n1` [5-Phenyl-pyrimidine-2,4-diamine] registered an IC50 in experiment [2] of 19.4 µM.

In turn, `COc1cc(Cc2cnc(N)nc2N)ccc1OCc1cc(OC)c(OC)c(OC)c1` [5-[3-Methoxy-4-(3,4,5-trimethoxy-benzyloxy)-benzyl]-pyrimidine-2,4-diamine] gave a Ki in experiment [1] of 0.0006 µM. Also, half-maximal inhibition in experiment [2] (IC50) was put at 27.8 µM.

Regarding `COc1cc(Cc2cnc(N)nc2N)ccc1OCCCc1ccccc1` [5-[3-Methoxy-4-(3-phenyl-propoxy)-benzyl]-pyrimidine-2,4-diamine], the Ki in experiment [1] was 0.0018 µM. Also, in experiment [2], half-maximal inhibition (IC50) was put at 11.7 µM. The matching figures for `CCc1nc(N)nc(N)c1-c1ccc(OCc2ccc(Cl)cc2Cl)c(OC)c1` [5-[4-(2,4-Dichloro-benzyloxy)-3-methoxy-phenyl]-6-ethyl-pyrimidine-2,4-diamine]: 0.001 µM and above 50 µM. In the same order, the values of `COc1cc(COc2cc(Cc3cnc(N)nc3N)ccc2OCc2ccccc2)cc(OC)c1OC` [5-[4-Benzyloxy-3-(3,4,5-trimethoxy-benzyloxy)-benzyl]-pyrimidine-2,4-diamine] are 0.0121 µM and 17.5 µM. The matching figures for `Nc1ncc(Cc2ccc(OCCCOc3cc(Cl)c(Cl)cc3Cl)cc2)c(N)n1` [5-{4-[3-(2,4,5-Trichloro-phenoxy)-propoxy]-benzyl}-pyrimidine-2,4-diamine]: 0.0009 µM and 3.5 µM.

With `CCc1nc(N)nc(N)c1-c1ccc(C)cc1` [6-ethyl-5-(4-methylphenyl)pyrimidine-2,4-diamine], in experiment [2], 12.7 µM corresponded to half-maximal inhibition (IC50).

Take `CCCCCCc1nc(N)nc(N)c1-c1ccccc1` [6-hexyl-5-phenylpyrimidine-2,4-diamine]: in experiment [2], half-maximal inhibition (IC50) required 1.3 µM.
